Measured values as given in article PMC6001664 (Chemmedchem, 2018).
In brackets after ≈: the same amount, converted by molar mass. Read-outs that look alike come from different tables or passages of the source.

Assays:
[1] = tested on: plasma EPO; experiment: Plasma EPO in rats after oral dosing; format: in vivo; details: 4 h (Figure 7), BAY-908 50 mg kg^−1
[2] = tested on: hematocrit and reticulocytes; experiment: Hematocrit and reticulocytes in mice; format: in vivo
[3] = tested on: major CYP isoforms; experiment: CYP profile; format: in vitro ADME
[4] = target: T1, PHD1 (Homo sapiens, UniProt Q96KS0); experiment: Biochemical HIF-PH enzyme assay; details: for dependence of potency (IC50) on Fe^2+ concentration: Fe^2+ varied in reaction buffer (3 μM and 30 μM, Figure 3); for LipE (lipophilic binding efficiency): LipE=pIC50−logD 7.5; for BEI (binding efficiency index): from pIC50 and molecular weight
Method in brief: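 Human HIF-PH hydroxylates Pro564 of a HIF peptide (aa 556–574). The hydroxylated peptide binds europium-labelled recombinant VBC complex, and inhibition is read as lower fluorescence. Iron dependence was tested at 3 and 30 μM Fe²⁺. LipE = pIC50 − logD7.5; BEI derived from pIC50 and corrected molecular weight.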

[5] = tested on: endogenous HIF in recombinant A549 lung carcinoma cell; experiment: HIF-reporter cell assay; format: cell-based
[6] = tested on: plasma EPO; experiment: EPO mRNA / plasma EPO in mice; format: in vivo; details: for plasma EPO concentration: 4 h after p.o. dosing of 100 mg kg^−1, baseline ≈120 pg mL^−1
[7] = Pharmacokinetic studies in rats; format: in vivo; details: rat; for clearance: blood, iv, 2 mg/kg; for Relative bioavailability (Tylose suspension) / bioavailability as Tylose suspension: p.o.; for Relative bioavailability (Tylose suspension): 0.5 % Tylose in water vs solution; for bioavailability as Tylose suspension: 0.5 % Tylose in water
[8] = logD 7.5 by HPLC retention time correlation; format: physicochemical; details: pH 7.5
Method in brief: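 logD at pH 7.5 was estimated by correlating HPLC retention times with those of reference compounds of known logD7.5.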

[9] = tested on: HIF‐1α in HeLa cells; experiment: Induction of HIF-1α in HeLa cell cultures; format: cell-based; details: human HeLa cell cultures
[10] = tested on: broad range of targets including 2‐OG‐dependent dioxygenases, metalloenzymes, nuclear hormone receptors and cell surface receptors; experiment: Lead profiling selectivity panel
[11] = tested on: EPO in HuH cells; experiment: EPO induction in hepatoma HuH cells; format: cell-based, human
[12] = Aqueous solubility; format: physicochemical; details: water
[13] = Elimination of iron via urine in rats; format: in vivo; details: oral administration
[14] = Early safety profile
[15] = tested on: PHD3; details: salt-free compound; cited from earlier work
[16] = target: T1, PHD1; details: cited from earlier work
[17] = pKa determination by spectrophotometry; format: physicochemical; details: aqueous solution
[18] = cited from earlier work
[19] = sodium salt; cited from earlier work
[20] = metabolite of molidustat; cited from earlier work
[21] = Homo sapiens, A549, read-out: EC50 HIF-reporter cell assay

T1 sequence (Q96KS0 whole entry, the tested form may be a part): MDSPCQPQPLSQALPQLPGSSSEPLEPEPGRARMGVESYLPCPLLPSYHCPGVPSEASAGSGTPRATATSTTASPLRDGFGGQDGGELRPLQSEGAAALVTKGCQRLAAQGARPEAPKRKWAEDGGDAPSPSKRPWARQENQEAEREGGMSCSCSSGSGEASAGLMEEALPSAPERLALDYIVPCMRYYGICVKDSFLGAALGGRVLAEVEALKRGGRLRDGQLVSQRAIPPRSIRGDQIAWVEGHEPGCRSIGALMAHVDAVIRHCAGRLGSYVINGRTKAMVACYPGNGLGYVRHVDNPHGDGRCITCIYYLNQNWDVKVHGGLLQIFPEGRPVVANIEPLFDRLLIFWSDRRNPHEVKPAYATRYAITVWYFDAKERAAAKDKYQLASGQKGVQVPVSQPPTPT

## Oc1c(-c2cccnc2)cnn1-c1ccccn1 [Compound 1, 1‐(Pyridin‐2‐yl)‐4‐(pyridin‐3‐yl)‐1H‐pyrazol‐5‐ol]
[1]
  plasma EPO concentration in rats: increased
[2]
  hematocrit and reticulocytes: increase
[3]
  CYP profile / CYP inhibition: clean
[4]
  IC50: 430 nM
  dependence of potency (IC50) on Fe^2+ concentration: only minor changes
  LipE (lipophilic binding efficiency): 5.8
  BEI (binding efficiency index): 26.7
[5]; [21]
  EC50: 4900 nM
[6]
  plasma EPO concentration: ≈ 900 pg mL^−1
[6]; after i.p. and p.o. administration
  EPO mRNA and plasma EPO levels / EPO induction: increased
[7]
  clearance: 48.3 mL/min/kg
  Relative bioavailability (Tylose suspension): 26%
[8]
  chromatographic logD: 0.6
[9]
  concentration at which HIF‐1α was detected: > 0.25 µM
[10]
  selectivity profile in lead profiling panel: favorable
[11]; Homo sapiens, read-out: EC50 EPO mRNA induction
  EC50: 1900 nM
[11]; human hepatoma HuH cells
  increase in EPO concentration in the supernatant compared with baseline: threefold
[12]
  solubility: < 1 µg/mL
[13]
  elimination of iron via urine: did not result in any increased elimination of iron via urine

## Cc1nn(-c2ccccn2)c(O)c1-c1cccnc1 [Compound 3]
[4]
  IC50: 3500 nM

## O=c1c(-c2cccnc2)n[nH]n1-c1ccccn1 [Compound 4]
[4]
  IC50: 24000 nM

## S=c1c(-c2cccnc2)c[nH]n1-c1ccccn1 [Compound 5]
[4]
  IC50: 7500 nM

## Nc1c(-c2cccnc2)cnn1-c1ccccn1 [Compound 6]
[4]
  IC50: > 50000 nM

## COc1c(-c2cccnc2)cnn1-c1ccccn1 [Compound 8]
[4]
  IC50: > 50000 nM

## Cn1cc(-c2cccnc2)c(=O)n1-c1ccccn1 [Compound 9]
[4]
  IC50: > 50000 nM

## Oc1c(-c2cccnc2)ncnc1-c1ccccn1 [Compound 10]
[4]
  IC50: > 50000 nM

## Cc1ccnc(-n2[nH]cc(-c3cccnc3)c2=O)c1 [Compound 11]
[4]
  IC50: 340 nM

## Cc1ccc(-n2[nH]cc(-c3cccnc3)c2=O)nc1 [Compound 12]
[4]
  IC50: 1700 nM

## Cc1cccc(-n2[nH]cc(-c3cccnc3)c2=O)n1 [Compound 13]
[4]
  IC50: 8900 nM

## O=c1c(-c2cccnc2)c[nH]n1-c1cc(CO)ccn1 [Compound 17]
[4]
  IC50: 1500 nM

## O=c1c(-c2cccnc2)c[nH]n1-c1cc(COCc2ccccc2)ccn1 [Compound 18]
[4]
  IC50: 2900 nM

## COc1cc(-n2[nH]cc(-c3cccnc3)c2=O)ncn1 [Compound 20]
[4]
  IC50: 880 nM

## O=c1c(-c2cccnc2)c[nH]n1-c1cc(N2CCCCC2)ncn1 [Compound 22]
[4]
  IC50: 1500 nM

## O=c1c(-c2cccnc2)c[nH]n1-c1cc(N2CCOCC2)ncn1 [Compound 23]
[4]
  IC50: 180 nM

## CCOC(=O)c1ccc(-n2[nH]cc(-c3cccnc3)c2=O)nc1 [Compound 25]
[4]
  IC50: 650 nM
[5]; [21]
  EC50: 5300 nM

## O=c1c(-c2cccnc2)c[nH]n1-c1ccc(COCc2ccccc2)cn1 [Compound 27]
[4]
  IC50: 1100 nM

## Cc1cncc(-c2cnn(-c3ccccn3)c2O)c1 [Compound 30]
[4]
  IC50: 1700 nM

## Cc1ccc(-c2c[nH]n(-c3ccccn3)c2=O)cn1 [Compound 31]
[4]
  IC50: 3200 nM

## COc1ccc(-c2c[nH]n(-c3ccccn3)c2=O)cn1 [Compound 33]
[4]
  IC50: 190 nM

## N#Cc1ccc(-c2c[nH]n(-c3ccccn3)c2=O)cn1 [Compound 34]
[4]
  IC50: 100 nM

## N#Cc1cncc(-c2cnn(-c3ccccn3)c2O)c1 [Compound 35]
[4]
  IC50: 1000 nM

## O=c1c(-c2cnccn2)c[nH]n1-c1ccccn1 [Compound 36]
[4]
  IC50: 28000 nM

## O=c1c(-n2cnc(C(F)(F)F)c2)c[nH]n1-c1ccccn1 [Compound 38]
[4]
  IC50: 150 nM

## O=c1c(-n2ccnn2)c[nH]n1-c1ccccn1 [Compound 41]
[4]
  IC50: 790 nM
[5]; [21]
  EC50: > 20000 nM

## Cc1cn(-c2c[nH]n(-c3ccccn3)c2=O)nn1 [Compound 42]
[4]
  IC50: 330 nM

## Oc1c(-n2ccnc2)cnn1-c1cc(N2CCCCC2)ncn1 [Compound 44, 4‐(1H‐Imidazol‐1‐yl)‐1‐[6‐(piperidin‐1‐yl)pyrimidin‐4‐yl]‐1H‐pyrazol‐5‐ol]
[1]
  plasma EPO concentration in rats: improved
[14]
  early safety profile: not optimal
[3]
  CYP profile / CYP inhibition: not optimal
[4]
  IC50: 500 nM
  LipE (lipophilic binding efficiency): 5.3
  BEI (binding efficiency index): 20.2
[5]; [21]
  EC50: 4900 nM
[6]
  plasma EPO concentration: ≈ 3000 pg mL^−1
[7]
  clearance: 21.7 mL/min/kg
  bioavailability as Tylose suspension: remained unchanged
  Relative bioavailability (Tylose suspension): 97%
[8]
  chromatographic logD: 1
[12]
  solubility: 520 µg/mL (≈ 1670 µM)

## Oc1c(-n2ccnn2)cnn1-c1cc(N2CCOCC2)ncn1 [Compound 45, 1‐[6‐(Morpholin‐4‐yl)pyrimidin‐4‐yl]‐4‐(1H‐1,2,3‐triazol‐1‐yl)‐1H‐pyrazol‐5‐ol]
[1]
  plasma EPO concentration in rats: Very high EPO induction
[3]
  CYP profile / CYP inhibition: favorable
[4]
  dependence of potency (IC50) on Fe^2+ concentration: independent
  LipE (lipophilic binding efficiency): 6.1
  BEI (binding efficiency index): 20.1
[15]
  IC50: 450 nM
[5]; [21]
  EC50: 8400 nM
[6]
  plasma EPO concentration: ≈ 4000 pg mL^−1
[7]
  clearance: 18.3 mL/min/kg
  bioavailability as Tylose suspension: remained unchanged
  Relative bioavailability (Tylose suspension): 102%
[8]
  chromatographic logD: 0.27
[16]; Fe^2+ in the reaction buffer varied by a factor of 30
  change in potency on variation of Fe^2+ concentration: ≤ 2 fold
[16]; biochemical assay, PHD1, HCl salt, ref 30 (WO2008067871 A1, example 72)
  IC50: 490 nM
[17]
  pK a: 4.4
[10]
  selectivity profile in lead profiling panel: favorable
[12]
  solubility: 140 µg/mL (≈ 445 µM)
[18]; 20–35 °C, normal pressure, >20 % relative humidity
  water uptake: up to 6 % w/w

## [Na+].[O-]c1c(-n2ccnn2)cnn1-c1cc(N2CCOCC2)ncn1 [Compound 84, Sodium 1‐[6‐(morpholin‐4‐yl)pyrimidin‐4‐yl]‐4‐(1 H ‐1,2,3‐triazol‐1‐yl)‐1H‐pyrazol‐5‐olate]
[19]
  solubility in water: 28000 µg/mL
[18]; 20–35 °C, normal pressure
  water content: < 0.5 % w/w
[18]; relative humidity of up to 90 %
  change of water content: < 0.5 % w/w

## O=C(O)[C@H]1O[C@@H](n2cc(-n3ccnn3)c(=O)n2-c2cc(N3CCOCC3)ncn2)[C@H](O)[C@@H](O)[C@@H]1O [Compound 85, 1‐(Beta‐D‐glucopyranuronosyl)‐2‐[6‐(morpholin‐4‐yl)pyrimidin‐4‐yl]‐4‐(1H‐1,2,3‐triazol‐1‐yl)‐1,2‐dihydro‐3H‐pyrazol‐3‐one]
[3]
  CYP profile / CYP inhibition: no relevant CYP inhibition
[20]
  excreted via urine: 85 % of dose

## [Cl][Co][Cl] [cobalt chloride, reference compound]
[5]; read-out: EC50 HIF-reporter cell assay, A549 HIFRE2 luciferase reporter
  EC50: ~50000 nM

## CC(=O)N(O)CCCCCNC(=O)CCC(=O)N(O)CCCCCNC(=O)CCC(=O)N(O)CCCCCN [deferoxamine, reference compound]
[5]; [21]
  EC50: ~25000 nM
